Measured values as given in ChEMBL document CHEMBL3864165, “Design, synthesis, and AChE inhibitory activity of new benzothiazole-piperazines” (Bioorg Med Chem Lett, 2016).

Legend:
[1] = biological target: Acetylcholinesterase (Electrophorus electricus) (UniProt O42275); assay: Inhibition of electric eel AChE at 10^-6 M preincubated for 15 mins followed by acetylthiocholine iodide substrate addition measured for 5 mins by Ellman's spectrophotometric method relative to control
Acetylcholinesterase [2] = biological target: T1, Acetylcholinesterase (Electrophorus electricus, UniProt O42275); assay: Inhibition of electric eel AChE preincubated for 15 mins followed by acetylthiocholine iodide substrate addition measured for 5 mins by Ellman's spectrophotometric method
[3] = biological target: Acetylcholinesterase (Electrophorus electricus) (UniProt O42275); assay: Inhibition of electric eel AChE at 10^-7 M preincubated for 15 mins followed by acetylthiocholine iodide substrate addition measured for 5 mins by Ellman's spectrophotometric method relative to control
[4] = Cytotoxicity against mouse NIH/3T3 cells after 24 hrs by MTT assay
[5] = biological target: Acetylcholinesterase (Electrophorus electricus) (UniProt O42275); assay: Inhibition of electric eel AChE at 10^-3 M preincubated for 15 mins followed by acetylthiocholine iodide substrate addition measured for 5 mins by Ellman's spectrophotometric method relative to control
[6] = biological target: Acetylcholinesterase (Electrophorus electricus) (UniProt O42275); assay: Inhibition of electric eel AChE at 10^-4 M preincubated for 15 mins followed by acetylthiocholine iodide substrate addition measured for 5 mins by Ellman's spectrophotometric method relative to control
Acetylcholinesterase [7] = biological target: T1, Acetylcholinesterase; assay: Mixed-type inhibition of electric eel AChE preincubated for 15 mins followed by acetylthiocholine iodide substrate addition measured for 5 mins by Lineweaver-Burk plot analysis
Method in brief: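 Substrate-velocity curves recorded with and without inhibitor, with initial velocities measured at acetylthiocholine (ATC) concentrations from 600 µM down to 18.75 µM. Data analysed as 1/V plots. Ki taken as the x-axis intercept of a secondary plot of 1/V versus inhibitor concentration.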

Salmonella typhimurium [8] = assay: Genotoxicity in Salmonella typhimurium TA98 assessed as increase in number of revertants at 0.156 mg/ml in presence of aroclor-1254-induced Sprague-Dawley rat liver S9 fraction by Ames-MPF assay relative to control; type: toxicity, organism-based; conditions: salmonella enterica subsp. enterica serovar typhimurium
Method in brief: (§1)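 Ames MPF microplate fluctuation format, run with and without S9 metabolic activation. The read-out is the count of positive (revertant) wells. A run is accepted only when positive controls give more than 25 positive wells and negative controls give fewer than eight.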

Salmonella typhimurium [9] = assay: Genotoxicity in Salmonella typhimurium TA98 assessed as increase in number of revertants at 0.3125 mg/ml in presence of aroclor-1254-induced Sprague-Dawley rat liver S9 fraction by Ames-MPF assay relative to control; type: toxicity, organism-based; conditions: salmonella enterica subsp. enterica serovar typhimurium; method in brief: as §1
Salmonella typhimurium [10] = assay: Genotoxicity in Salmonella typhimurium TA98 assessed as increase in number of revertants at 0.625 mg/ml in presence of aroclor-1254-induced Sprague-Dawley rat liver S9 fraction by Ames-MPF assay relative to control; type: toxicity, organism-based; conditions: salmonella enterica subsp. enterica serovar typhimurium; method in brief: as §1
Salmonella typhimurium [11] = assay: Genotoxicity in Salmonella typhimurium TA98 assessed as increase in number of revertants at 1.25 mg/ml in presence of aroclor-1254-induced Sprague-Dawley rat liver S9 fraction by Ames-MPF assay relative to control; type: toxicity, organism-based; conditions: salmonella enterica subsp. enterica serovar typhimurium; method in brief: as §1
Salmonella typhimurium [12] = assay: Genotoxicity in Salmonella typhimurium TA98 assessed as increase in number of revertants at 2.5 mg/ml in presence of aroclor-1254-induced Sprague-Dawley rat liver S9 fraction by Ames-MPF assay relative to control; type: toxicity, organism-based; conditions: salmonella enterica subsp. enterica serovar typhimurium; method in brief: as §1
Salmonella typhimurium [13] = assay: Genotoxicity in Salmonella typhimurium TA98 assessed as increase in number of revertants at 5 mg/ml in presence of aroclor-1254-induced Sprague-Dawley rat liver S9 fraction by Ames-MPF assay relative to control; type: toxicity, organism-based; conditions: salmonella enterica subsp. enterica serovar typhimurium; method in brief: as §1
Salmonella typhimurium [14] = assay: Genotoxicity in Salmonella typhimurium TA98 assessed as increase in number of revertants at 0.156 mg/ml in absence of aroclor-1254-induced Sprague-Dawley rat liver S9 fraction by Ames-MPF assay relative to control; type: toxicity, organism-based; conditions: salmonella enterica subsp. enterica serovar typhimurium; method in brief: as §1
Salmonella typhimurium [15] = assay: Genotoxicity in Salmonella typhimurium TA98 assessed as increase in number of revertants at 0.3125 mg/ml in absence of aroclor-1254-induced Sprague-Dawley rat liver S9 fraction by Ames-MPF assay relative to control; type: toxicity, organism-based; conditions: salmonella enterica subsp. enterica serovar typhimurium; method in brief: as §1
Salmonella typhimurium [16] = assay: Genotoxicity in Salmonella typhimurium TA98 assessed as increase in number of revertants at 0.625 mg/ml in absence of aroclor-1254-induced Sprague-Dawley rat liver S9 fraction by Ames-MPF assay relative to control; type: toxicity, organism-based; conditions: salmonella enterica subsp. enterica serovar typhimurium; method in brief: as §1
Salmonella typhimurium [17] = assay: Genotoxicity in Salmonella typhimurium TA98 assessed as increase in number of revertants at 1.25 mg/ml in absence of aroclor-1254-induced Sprague-Dawley rat liver S9 fraction by Ames-MPF assay relative to control; type: toxicity, organism-based; conditions: salmonella enterica subsp. enterica serovar typhimurium; method in brief: as §1
Salmonella typhimurium [18] = assay: Genotoxicity in Salmonella typhimurium TA98 assessed as increase in number of revertants at 2.5 mg/ml in absence of aroclor-1254-induced Sprague-Dawley rat liver S9 fraction by Ames-MPF assay relative to control; type: toxicity, organism-based; conditions: salmonella enterica subsp. enterica serovar typhimurium; method in brief: as §1
Salmonella typhimurium [19] = assay: Genotoxicity in Salmonella typhimurium TA98 assessed as increase in number of revertants at 5 mg/ml in absence of aroclor-1254-induced Sprague-Dawley rat liver S9 fraction by Ames-MPF assay relative to control; type: toxicity, organism-based; conditions: salmonella enterica subsp. enterica serovar typhimurium; method in brief: as §1
Salmonella typhimurium [20] = assay: Genotoxicity in Salmonella typhimurium TA100 assessed as increase in number of revertants at 0.156 mg/ml in presence of aroclor-1254-induced Sprague-Dawley rat liver S9 fraction by Ames-MPF assay relative to control; type: toxicity, organism-based; conditions: salmonella enterica subsp. enterica serovar typhimurium; method in brief: as §1
Salmonella typhimurium [21] = assay: Genotoxicity in Salmonella typhimurium TA100 assessed as increase in number of revertants at 0.3125 mg/ml in presence of aroclor-1254-induced Sprague-Dawley rat liver S9 fraction by Ames-MPF assay relative to control; type: toxicity, organism-based; conditions: salmonella enterica subsp. enterica serovar typhimurium; method in brief: as §1
Salmonella typhimurium [22] = assay: Genotoxicity in Salmonella typhimurium TA100 assessed as increase in number of revertants at 0.625 mg/ml in presence of aroclor-1254-induced Sprague-Dawley rat liver S9 fraction by Ames-MPF assay relative to control; type: toxicity, organism-based; conditions: salmonella enterica subsp. enterica serovar typhimurium; method in brief: as §1
Salmonella typhimurium [23] = assay: Genotoxicity in Salmonella typhimurium TA100 assessed as increase in number of revertants at 1.25 mg/ml in presence of aroclor-1254-induced Sprague-Dawley rat liver S9 fraction by Ames-MPF assay relative to control; type: toxicity, organism-based; conditions: salmonella enterica subsp. enterica serovar typhimurium; method in brief: as §1
Salmonella typhimurium [24] = assay: Genotoxicity in Salmonella typhimurium TA100 assessed as increase in number of revertants at 2.5 mg/ml in presence of aroclor-1254-induced Sprague-Dawley rat liver S9 fraction by Ames-MPF assay relative to control; type: toxicity, organism-based; conditions: salmonella enterica subsp. enterica serovar typhimurium; method in brief: as §1
Salmonella typhimurium [25] = assay: Genotoxicity in Salmonella typhimurium TA100 assessed as increase in number of revertants at 5 mg/ml in presence of aroclor-1254-induced Sprague-Dawley rat liver S9 fraction by Ames-MPF assay relative to control; type: toxicity, organism-based; conditions: salmonella enterica subsp. enterica serovar typhimurium; method in brief: as §1
Salmonella typhimurium [26] = assay: Genotoxicity in Salmonella typhimurium TA100 assessed as increase in number of revertants at 0.156 mg/ml in absence of aroclor-1254-induced Sprague-Dawley rat liver S9 fraction by Ames-MPF assay relative to control; type: toxicity, organism-based; conditions: salmonella enterica subsp. enterica serovar typhimurium; method in brief: as §1
Salmonella typhimurium [27] = assay: Genotoxicity in Salmonella typhimurium TA100 assessed as increase in number of revertants at 0.3125 mg/ml in absence of aroclor-1254-induced Sprague-Dawley rat liver S9 fraction by Ames-MPF assay relative to control; type: toxicity, organism-based; conditions: salmonella enterica subsp. enterica serovar typhimurium; method in brief: as §1
Salmonella typhimurium [28] = assay: Genotoxicity in Salmonella typhimurium TA100 assessed as increase in number of revertants at 0.625 mg/ml in absence of aroclor-1254-induced Sprague-Dawley rat liver S9 fraction by Ames-MPF assay relative to control; type: toxicity, organism-based; conditions: salmonella enterica subsp. enterica serovar typhimurium; method in brief: as §1
Salmonella typhimurium [29] = assay: Genotoxicity in Salmonella typhimurium TA100 assessed as increase in number of revertants at 1.25 mg/ml in absence of aroclor-1254-induced Sprague-Dawley rat liver S9 fraction by Ames-MPF assay relative to control; type: toxicity, organism-based; conditions: salmonella enterica subsp. enterica serovar typhimurium; method in brief: as §1
Salmonella typhimurium [30] = assay: Genotoxicity in Salmonella typhimurium TA100 assessed as increase in number of revertants at 2.5 mg/ml in absence of aroclor-1254-induced Sprague-Dawley rat liver S9 fraction by Ames-MPF assay relative to control; type: toxicity, organism-based; conditions: salmonella enterica subsp. enterica serovar typhimurium; method in brief: as §1
Salmonella typhimurium [31] = assay: Genotoxicity in Salmonella typhimurium TA100 assessed as increase in number of revertants at 5 mg/ml in absence of aroclor-1254-induced Sprague-Dawley rat liver S9 fraction by Ames-MPF assay relative to control; type: toxicity, organism-based; conditions: salmonella enterica subsp. enterica serovar typhimurium; method in brief: as §1

Sequence of Acetylcholinesterase (Electrophorus electricus) (O42275 24-633 limits assumed): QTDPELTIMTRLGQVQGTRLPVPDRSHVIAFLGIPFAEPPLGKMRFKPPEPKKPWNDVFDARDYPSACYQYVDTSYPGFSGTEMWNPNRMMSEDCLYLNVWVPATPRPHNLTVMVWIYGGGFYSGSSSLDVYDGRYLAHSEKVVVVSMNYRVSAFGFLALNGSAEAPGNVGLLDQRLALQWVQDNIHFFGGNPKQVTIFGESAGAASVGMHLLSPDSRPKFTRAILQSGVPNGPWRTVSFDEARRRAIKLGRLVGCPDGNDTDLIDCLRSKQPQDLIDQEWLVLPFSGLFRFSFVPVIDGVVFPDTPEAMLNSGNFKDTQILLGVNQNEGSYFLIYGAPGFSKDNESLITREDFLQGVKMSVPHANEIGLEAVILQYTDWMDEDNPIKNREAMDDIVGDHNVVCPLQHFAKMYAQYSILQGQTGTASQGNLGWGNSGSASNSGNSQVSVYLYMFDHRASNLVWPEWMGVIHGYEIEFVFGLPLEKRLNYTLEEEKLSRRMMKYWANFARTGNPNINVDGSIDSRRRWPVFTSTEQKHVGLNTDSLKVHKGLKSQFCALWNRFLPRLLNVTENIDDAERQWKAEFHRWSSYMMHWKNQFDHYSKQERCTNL
T1 sequence (O42275 whole entry): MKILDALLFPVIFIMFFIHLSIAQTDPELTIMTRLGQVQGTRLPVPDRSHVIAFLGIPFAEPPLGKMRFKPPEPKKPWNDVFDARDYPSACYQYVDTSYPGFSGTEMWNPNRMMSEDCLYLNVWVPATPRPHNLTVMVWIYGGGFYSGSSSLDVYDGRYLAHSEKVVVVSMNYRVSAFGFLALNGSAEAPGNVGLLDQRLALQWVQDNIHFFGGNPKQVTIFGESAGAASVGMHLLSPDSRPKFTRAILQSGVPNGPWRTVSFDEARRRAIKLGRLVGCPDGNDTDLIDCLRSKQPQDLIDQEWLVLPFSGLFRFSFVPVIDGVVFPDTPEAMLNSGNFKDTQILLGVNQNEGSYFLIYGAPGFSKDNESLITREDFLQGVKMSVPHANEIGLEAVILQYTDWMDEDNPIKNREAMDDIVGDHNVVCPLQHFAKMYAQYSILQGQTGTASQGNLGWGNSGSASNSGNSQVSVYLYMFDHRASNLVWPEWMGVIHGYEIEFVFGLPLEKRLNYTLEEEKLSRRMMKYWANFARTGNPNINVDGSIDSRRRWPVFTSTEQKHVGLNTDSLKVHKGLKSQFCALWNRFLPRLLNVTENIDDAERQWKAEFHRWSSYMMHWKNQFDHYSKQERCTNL

COc1cc2nc(NC(=O)CN3CCN(Cc4ccc(Cl)cc4)CC3)sc2cc1OC
inhibition [1]: > 50% | IC50 (Acetylcholinesterase [2]): 130 nM

COc1ccc2nc(NC(=O)CN3CCN(CCN(C)C)CC3)sc2c1
inhibition [1]: > 50% | inhibition [3]: > 50% | IC50 (Acetylcholinesterase [2]): 94.6 nM

COc1cc2c(cc1OC)C(=O)C(CC1CCN(Cc3ccccc3)CC1)C2 (stereo unspecified) [DONEPEZIL]
IC50 at 24 h ([4]; nih3t3): 316000 nM

COc1cc2nc(NC(=O)CN3CCN(CCCN(C)C)CC3)sc2cc1OC
inhibition [1]: > 50% | inhibition [3]: > 50% | inhibition [5]: > 95% | inhibition [6]: 90% | IC50 (Acetylcholinesterase [2]): 57.6 nM | Ki (Acetylcholinesterase [7]): 250 nM | IC50 at 24 h ([4]; NIH/3T3 cells): 100000 nM | fold change (FC) (Salmonella typhimurium [8]): 0.28 | fold change (FC) (Salmonella typhimurium [9]): 1.4 | fold change (FC) (Salmonella typhimurium [10]): 0.56 | fold change (FC) (Salmonella typhimurium [11]): 0.84 | fold change (FC) (Salmonella typhimurium [12]): 1.02 | fold change (FC) (Salmonella typhimurium [13]): 1.49 | fold change (FC) (Salmonella typhimurium [14]): 0.94 | fold change (FC) (Salmonella typhimurium [15]): 0.47 | fold change (FC) (Salmonella typhimurium [16]): 1.04 | fold change (FC) (Salmonella typhimurium [17]): 0.52 | fold change (FC) (Salmonella typhimurium [18]): 1.15 | fold change (FC) (Salmonella typhimurium [19]): 0.89 | fold change (FC) (Salmonella typhimurium [20]): 0.98 | fold change (FC) (Salmonella typhimurium [21]): 0.6 | fold change (FC) (Salmonella typhimurium [22]): 0.53 | fold change (FC) (Salmonella typhimurium [23]): 1.36 | fold change (FC) (Salmonella typhimurium [24]): 1.36 | fold change (FC) (Salmonella typhimurium [25]): 1.43 | fold change (FC) (Salmonella typhimurium [26]): 0.79 | fold change (FC) (Salmonella typhimurium [27]): 0.9 | fold change (FC) (Salmonella typhimurium [28]): 0.69 | fold change (FC) (Salmonella typhimurium [29]): 1.32 | fold change (FC) (Salmonella typhimurium [30]): 0.32 | fold change (FC) (Salmonella typhimurium [31]): 0.05

COc1ccc2nc(NC(=O)CN3CCN(Cc4ccc(F)cc4)CC3)sc2c1
inhibition [1]: > 50% | IC50 (Acetylcholinesterase [2]): 244 nM

COc1ccc2nc(NC(=O)CN3CCN(CCCN(C)C)CC3)sc2c1
inhibition [1]: > 50% | inhibition [3]: > 50% | IC50 (Acetylcholinesterase [2]): 117 nM

COc1cc2nc(NC(=O)CN3CCN(Cc4ccc(C(F)(F)F)cc4)CC3)sc2cc1OC
inhibition [1]: > 50% | IC50 (Acetylcholinesterase [2]): 198 nM

COc1cc2nc(NC(=O)CN3CCN(Cc4ccc(F)cc4)CC3)sc2cc1OC
inhibition [1]: > 50% | IC50 (Acetylcholinesterase [2]): 175 nM
